SMILES strings stand for the structures. A value given as a limit tells only on which side of the number the result lay.

The record followed here is ChEMBL document CHEMBL4715732, “4-Phenylureido/thioureido-substituted 2,2-dimethylchroman analogs of cromakalim bearing a bulky 'carbamate' moiety at the 6-position as potent inhibitors of glucose-sensitive insulin secretion” (Eur J Med Chem, 2016).

One assay deals with Aorta. Put plainly: Myorelaxant activity in aortic rings isolated from Wistar rat assessed as reduction in KCl-induced contractions measured after 60 mins in presence of 80 mM KCl by force-displacement transducer. The following applies: 1 h, in the assay text read “30 mM KCl” for “80 mM KCl”. The format is functional, tissue-based. The procedure, abridged: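 Endothelium-free rat aorta rings were contracted with 30 mM or 80 mM K+, with 1 or 10 μM glibenclamide present for some 30 mM series. Agent was applied cumulatively. EC50 is the concentration giving 50% relaxation of the KCl-induced contraction, reported as mean ± SEM (n).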

Assay [1] can be described thus: Residual glucose-induced insulin secretion in Wistar rat pancreatic islets at 1 uM incubated for 90 mins in presence of 16.7 mM glucose by radioimmunological assay relative to control. The following applies: Pancreatic islet, 1.5 h.
Assay [2] can be described thus: Residual glucose-induced insulin secretion in Wistar rat pancreatic islets at 10 uM incubated for 90 mins in presence of 16.7 mM glucose by radioimmunological assay relative to control. Particulars: Pancreatic islet, 1.5 h.

The EC50 is the midpoint of the concentration-response curve. In the case of `COC(=O)Nc1ccc2c(c1)C(NC(=S)Nc1cccc(Cl)c1)CC(C)(C)O2` (racemic), in the assay with Aorta, the EC50 came to 15.4 µM. Also, the residual insulin secretion at 1 µM in assay [1] is 84.2%. In addition, the residual insulin secretion at 10 µM in assay [2] came to 26.1%.
For the molecule `CCOC(=O)Nc1ccc2c(c1)C(NC(=S)Nc1cccc(C#N)c1)CC(C)(C)O2` (racemic), in the assay on Aorta, the 50% effective concentration (EC50) was determined as 12.3 µM. Moreover, the residual insulin secretion at 1 µM in assay [1] came out at 77.6%. Besides, the residual insulin secretion at 10 µM in assay [2] was determined as 14.8%.
As for `CC(C)(C)OC(=O)Nc1ccc2c(c1)C(NC(=O)Nc1ccc(C#N)cc1)CC(C)(C)O2` (racemic), the EC50 in the assay with Aorta stood at 6.5 µM. For the same molecule, in assay [1], the residual insulin secretion at 1 µM came out at 53.4%. Besides, the residual insulin secretion at 10 µM in assay [2] was 5.8%.
Turning to `CC(C)OC(=O)Nc1ccc2c(c1)C(NC(=O)Nc1ccc(Cl)cc1)CC(C)(C)O2` (racemic), the EC50 in the assay with Aorta came out at 46.2 µM. Also, the residual insulin secretion at 1 µM in assay [1] is 92.3%. The residual insulin secretion at 10 µM in assay [2] turned out to be 48.7%.
The like results for `CCOC(=O)Nc1ccc2c(c1)C(NC(=S)Nc1ccc(C#N)cc1)CC(C)(C)O2` (racemic) were, in that order, 19.4 µM, 80.2% and 10.2%.
For `CC(C)OC(=O)Nc1ccc2c(c1)C(NC(=O)Nc1cccc(Cl)c1)CC(C)(C)O2` (racemic), the concentration giving a half-maximal response (EC50) in the assay with Aorta came to 12.6 µM. In assay [1], the residual insulin secretion at 1 µM was found to be 92%. In addition, the residual insulin secretion at 10 µM in assay [2] is 23.7%.
In the case of `CCOC(=O)Nc1ccc2c(c1)C(NC(=S)Nc1ccc(Cl)cc1)CC(C)(C)O2` (racemic), in the assay with Aorta, the half-maximal effective concentration (EC50) was determined as 8.9 µM. The residual insulin secretion at 1 µM in assay [1] was determined as 78.4%. The residual insulin secretion at 10 µM in assay [2] stood at 22%.
Take `CC1(C)Oc2ccc(C#N)cc2C(N2CCCC2=O)C1O` (racemic) [CROMAKALIM]: the residual insulin secretion at 1 µM in assay [1] amounted to 95.3%. In assay [2], the residual insulin secretion at 10 µM worked out at 94.4%.
Turning to `CC(C)(C)OC(=O)Nc1ccc2c(c1)C(NC(=O)Nc1ccc(Cl)cc1)CC(C)(C)O2` (racemic), in the assay with Aorta, the EC50 worked out at 9.4 µM. The residual insulin secretion at 1 µM in assay [1] came out at 86.1%. The residual insulin secretion at 10 µM in assay [2] was determined as 36.4%.
For the molecule `COC(=O)Nc1ccc2c(c1)C(NC(=S)Nc1ccc(C#N)cc1)CC(C)(C)O2` (racemic), in the assay on Aorta, the EC50 was more than 30 µM. Besides, the residual insulin secretion at 1 µM in assay [1] was determined as 93.8%. Besides, in assay [2], the residual insulin secretion at 10 µM came out at 27.8%.
Consider `COC(=O)Nc1ccc2c(c1)C(NC(=O)Nc1ccc(C#N)cc1)CC(C)(C)O2` (racemic), for which the EC50 in the assay with Aorta is more than 30 µM. Further, the residual insulin secretion at 1 µM in assay [1] turned out to be 89.7%. In addition, in assay [2], the residual insulin secretion at 10 µM amounted to 36.9%.
In the case of `COC(=O)Nc1ccc2c(c1)C(NC(=S)Nc1ccc(Cl)cc1)CC(C)(C)O2` (racemic), the 50% effective concentration (EC50) in the assay on Aorta was 24.4 µM. For the same molecule, the residual insulin secretion at 1 µM in assay [1] was 84.9%. The residual insulin secretion at 10 µM in assay [2] is 22.8%.
Turning to `CC(C)OC(=O)Nc1ccc2c(c1)C(NC(=S)Nc1cccc(Cl)c1)CC(C)(C)O2` (racemic), the EC50 with Aorta was 11 µM. Besides, the residual insulin secretion at 1 µM in assay [1] turned out to be 81.5%. Moreover, the residual insulin secretion at 10 µM in assay [2] is 19.3%.
As for `COC(=O)Nc1ccc2c(c1)C(NC(=O)Nc1ccc(Cl)cc1)CC(C)(C)O2` (racemic), in the assay with Aorta, the EC50 was more than 30 µM. The residual insulin secretion at 1 µM in assay [1] amounted to 92.7%. The residual insulin secretion at 10 µM in assay [2] came to 53.7%.
Take `CCOC(=O)Nc1ccc2c(c1)C(NC(=O)Nc1ccc(C#N)cc1)CC(C)(C)O2` (racemic): in the assay on Aorta, the EC50 was more than 30 µM. Also, the residual insulin secretion at 1 µM in assay [1] is 79.5%. Also, in assay [2], the residual insulin secretion at 10 µM was 17.4%.
The like results for `CCOC(=O)Nc1ccc2c(c1)C(NC(=S)Nc1cccc(Cl)c1)CC(C)(C)O2` (racemic) were, in that order, 22.7 µM, 73.7% and 21.5%.
The like results for `CC(C)OC(=O)Nc1ccc2c(c1)C(NC(=O)Nc1ccc(C#N)cc1)CC(C)(C)O2` (racemic) were, in that order, 17.7 µM, 80.7% and 14.1%.
The like results for `CCOC(=O)Nc1ccc2c(c1)C(NC(=O)Nc1cccc(Cl)c1)CC(C)(C)O2` (racemic) were, in that order, 13.1 µM, 82.8% and 36.1%.
For the molecule `CC(C)OC(=O)Nc1ccc2c(c1)C(NC(=O)Nc1cccc(C#N)c1)CC(C)(C)O2` (racemic), in the assay with Aorta, the 50% effective concentration (EC50) worked out at 12.1 µM. Also, the residual insulin secretion at 1 µM in assay [1] turned out to be 50.5%. For the same molecule, in assay [2], the residual insulin secretion at 10 µM was determined as 12.7%.
With `COC(=O)Nc1ccc2c(c1)C(NC(=S)Nc1cccc(C#N)c1)CC(C)(C)O2` (racemic), the concentration giving a half-maximal response (EC50) in the assay with Aorta was found to be 4.8 µM. In addition, the residual insulin secretion at 1 µM in assay [1] was 85.1%. Moreover, in assay [2], the residual insulin secretion at 10 µM came out at 29.3%.
Consider `COC(=O)Nc1ccc2c(c1)C(NC(=O)Nc1cccc(C#N)c1)CC(C)(C)O2` (racemic), for which the half-maximal effective concentration (EC50) in the assay on Aorta was 16.9 µM. Moreover, in assay [1], the residual insulin secretion at 1 µM is 88.3%. In addition, in assay [2], the residual insulin secretion at 10 µM came out at 9.4%.
Turning to `CCOC(=O)Nc1ccc2c(c1)C(NC(=O)Nc1cccc(C#N)c1)CC(C)(C)O2` (racemic), the EC50 in the assay on Aorta is 14.2 µM. Besides, the residual insulin secretion at 1 µM in assay [1] worked out at 81%. For the same molecule, in assay [2], the residual insulin secretion at 10 µM is 5.9%.
`CCOC(=O)Nc1ccc2c(c1)C(NC(=O)Nc1ccc(Cl)cc1)CC(C)(C)O2` (racemic): the EC50 in the assay on Aorta worked out at 21.2 µM. In addition, the residual insulin secretion at 1 µM in assay [1] worked out at 92.1%. Besides, the residual insulin secretion at 10 µM in assay [2] stood at 49.9%.
Consider `CC(C)(C)OC(=O)Nc1ccc2c(c1)C(NC(=O)Nc1cccc(Cl)c1)CC(C)(C)O2` (racemic), for which, in the assay on Aorta, the EC50 stood at 18.7 µM. For the same molecule, the residual insulin secretion at 1 µM in assay [1] was found to be 86.4%. In assay [2], the residual insulin secretion at 10 µM turned out to be 11%.
On to `COC(=O)Nc1ccc2c(c1)C(NC(=O)Nc1cccc(Cl)c1)CC(C)(C)O2` (racemic), for which the concentration giving a half-maximal response (EC50) in the assay with Aorta was more than 30 µM. In assay [1], the residual insulin secretion at 1 µM came to 92%. Also, the residual insulin secretion at 10 µM in assay [2] turned out to be 35.7%.
Turning to `CC(C)OC(=O)Nc1ccc2c(c1)C(NC(=S)Nc1ccc(Cl)cc1)CC(C)(C)O2` (racemic), the 50% effective concentration (EC50) in the assay with Aorta came out at 10.4 µM. Also, in assay [1], the residual insulin secretion at 1 µM was found to be 81.2%. In addition, the residual insulin secretion at 10 µM in assay [2] was 14.9%.
As to `CC(C)OC(=O)Nc1ccc2c(c1)C(NC(=S)Nc1ccc(C#N)cc1)CC(C)(C)O2` (stereo not given), in the assay with Aorta, the 50% effective concentration (EC50) came to 7.2 µM. The residual insulin secretion at 1 µM in assay [1] stood at 86%. The residual insulin secretion at 10 µM in assay [2] amounted to 14.8%.
As for `CC1=Nc2ccc(Cl)cc2S(=O)(=O)N1` [DIAZOXIDE], the residual insulin secretion at 1 µM in assay [1] was 91%. Besides, in assay [2], the residual insulin secretion at 10 µM was found to be 80.8%.
On to `CC(C)OC(=O)Nc1ccc2c(c1)C(NC(=S)Nc1cccc(C#N)c1)CC(C)(C)O2` (racemic), for which the EC50 in the assay on Aorta turned out to be 5.6 µM. Moreover, the residual insulin secretion at 1 µM in assay [1] worked out at 79.3%. The residual insulin secretion at 10 µM in assay [2] was determined as 14.2%.
